ED50, Collapse time and Ratio data for 18 molecules are collected here from ChEMBL document CHEMBL1124631, “3-(aminoalkyl)-1,2,3,4-tetrahydro-5H-[1]benzopyrano[3,4-c] pyridin-5-ones as potential anticholinergic bronchodilators” (1989).

The species named for assay [1] is Canis familiaris. Briefly: Inhibition of dog salivation by 50% of control value. It counts as functional. The conditions noted are these: Canis lupus familiaris; read-out: ID50 (the source's name). A digest of the protocol:
(§1)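 Dogs with femoral vein cannulated; respiratory rate, heart rate and arterial pressure monitored. Bunolol 0.5 mg/kg iv given 30 min before pilocarpine nitrate infusion (0.2 mg/kg/h) to induce bronchospasm and salivation. Saliva collected from catheterized Wharton's duct every 5 min. Cumulative iv doses 1–10,000 μg/kg given every 5 min. ID50 by linear regression of log cumulative dose vs % inhibition. Mostly one dog per compound.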

For assay [2], the species on record is Canis familiaris. Briefly: Compound dose for inhibiting dog cholinergic bronchoconstriction by 50% of control value. It counts as functional. The following applies: Canis lupus familiaris, Lung; read-out: ID50 (the source's name). A digest of the protocol:
as §1

The next assay deals with Cavia porcellus. The assay can be described thus: Methacholine challenge test was performed on guinea pigs by administration of compound at 25 mg/kg perorally. It counts as functional. The following applies: route oral. The method in brief:
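Hartley guinea pigs, six per treatment, dosed orally at 25 mg/kg 15 min before challenge. Exposed for 10 min to 0.1% methacholine chloride aerosol from two nebulizers in a closed chamber, air pressure 10 lb/in.². Time from aerosol onset to collapse recorded and averaged ± S.E.M. Non-collapsing animals removed at 10 min and scored 10.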

The species named for assay [3] is Canis familiaris. Briefly: Pulmonary selectivity measured as the ratio of salivation and bronchospasm. In kind it is functional, Canis lupus familiaris, Bronchiole. A digest of the protocol: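 Pilocarpine-infused dog model measuring pulmonary resistance and salivary output under cumulative iv doses (1–10,000 μg/kg). ID50 for each response by log dose–response linear regression. Selectivity = ID50 for salivation inhibition divided by ID50 for bronchospasm inhibition. Most compounds tested in one dog.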

In the case of `CCCN(CC)C(C)CN1CCc2c(c(=O)oc3cc(OC)ccc23)C1` (configuration not stated), the ED50 came to 0.027 mg/kg in the assay filed under Canis familiaris [1] and 0.058 mg/kg in the assay filed under Canis familiaris [2]. Besides, the Collapse time in the assay on Cavia porcellus is 10 min. For the same molecule, the Ratio in the assay filed under Canis familiaris [3] was found to be 0.47.

On to `CCN(CC)C(C)CN1CCc2c(c(=O)oc3cc(OC)ccc23)C1` (configuration not stated), for which the ED50 is 0.046 mg/kg in the assay filed under Canis familiaris [1] and 0.038 mg/kg in the assay filed under Canis familiaris [2]. The Collapse time with Cavia porcellus amounted to 10 min. For the same molecule, in the assay listed under Canis familiaris [3], the Ratio was 1.2.

`O=c1oc2ccccc2c2c1CN(CCN1CC3CCC(CC3)C1)CC2`: the results for the ED50 in the assay listed under Canis familiaris [1] and in the assay filed under Canis familiaris [2] were 0.068 mg/kg and 0.849 mg/kg, respectively. For the same molecule, the Collapse time with Cavia porcellus is 5.2 min. In addition, in the assay listed under Canis familiaris [3], the Ratio is reported as 0.08.

Turning to `CC(CN1CCc2c(c(=O)oc3ccccc23)C1)N1CCCCC1` (configuration not stated), the ED50 was 0.219 mg/kg in the assay listed under Canis familiaris [1] and 0.038 mg/kg in the assay listed under Canis familiaris [2]. This molecule also gave a Collapse time in the assay with Cavia porcellus of 10 min. For the same molecule, in the assay filed under Canis familiaris [3], the Ratio is listed as 5.8.

In the case of `COc1ccc2c3c(c(=O)oc2c1)CN(CCN1CCCCCC1)CC3`, the ED50 in the assay listed under Canis familiaris [1] was determined as 0.398 mg/kg; in the assay listed under Canis familiaris [2], 0.223 mg/kg. For the same molecule, in the assay with Cavia porcellus, the Collapse time turned out to be 8 min. In the assay listed under Canis familiaris [3], the Ratio is recorded as 1.8.

Consider `COc1cc2oc(=O)c3c(c2cc1OC)CCN(CC(C)N1CCCCC1)C3` (configuration not stated), for which the ED50 worked out at 0.168 mg/kg in the assay filed under Canis familiaris [1] and 0.129 mg/kg in the assay filed under Canis familiaris [2]. The molecule also had a Collapse time in the assay with Cavia porcellus of 10 min. Moreover, in the assay filed under Canis familiaris [3], the Ratio was determined as 1.3.

As to `Cc1ccc2c3c(c(=O)oc2c1)CN(CCN1CC2CCC(CC2)C1)CC3`, the ED50 in the assay listed under Canis familiaris [1] came to 0.452 mg/kg; in the assay listed under Canis familiaris [2], 0.235 mg/kg. For the same molecule, the Collapse time with Cavia porcellus is reported as 5 min. Moreover, the Ratio in the assay listed under Canis familiaris [3] is 1.9.

As for `CCNC(C)CN1CCc2c(c(=O)oc3cc(C)ccc23)C1` (configuration not stated), the ED50 in the assay listed under Canis familiaris [1] was 0.225 mg/kg; in the assay listed under Canis familiaris [2], 0.627 mg/kg. Besides, the Collapse time in the assay with Cavia porcellus is on record as 10 min. In addition, the Ratio in the assay filed under Canis familiaris [3] was 0.36.

Turning to `COc1cc2oc(=O)c3c(c2cc1OC)CCN(CC(C)N1CCCC1)C3` (configuration not stated), the ED50 in the assay listed under Canis familiaris [1] is 0.023 mg/kg; in the assay listed under Canis familiaris [2], 0.017 mg/kg. Further, in the assay with Cavia porcellus, the Collapse time worked out at 10 min. Besides, in the assay listed under Canis familiaris [3], the Ratio is on record as 1.4.

As to `COc1ccc2c3c(c(=O)oc2c1)CN(CCN1CC2CCC(CC2)C1)CC3`, the ED50 in the assay filed under Canis familiaris [1] amounted to 0.104 mg/kg; in the assay listed under Canis familiaris [2], 0.035 mg/kg. This molecule returned a Collapse time with Cavia porcellus of 6 min. In the assay filed under Canis familiaris [3], the Ratio was 3.

On to `CCCN(C)C(C)CN1CCc2c(c(=O)oc3cc(C)ccc23)C1` (configuration not stated), for which the ED50 is 0.304 mg/kg in the assay listed under Canis familiaris [1] and 0.192 mg/kg in the assay filed under Canis familiaris [2]. This molecule also had a Collapse time with Cavia porcellus of 5.4 min. The Ratio in the assay listed under Canis familiaris [3] was 1.6.

Take `CCc1ccc2c3c(c(=O)oc2c1)CN(CCN1CC2CCC(CC2)C1)CC3`: the ED50 worked out at 0.041 mg/kg in the assay listed under Canis familiaris [1] and 0.074 mg/kg in the assay filed under Canis familiaris [2]. For the same molecule, the Collapse time in the assay with Cavia porcellus is 6.8 min. For the same molecule, the Ratio in the assay filed under Canis familiaris [3] is 0.55.

As to `CCCN(CCC)CCN1CCc2c(c(=O)oc3cc(OC)ccc23)C1`, the ED50 in the assay listed under Canis familiaris [1] was found to be 0.855 mg/kg; in the assay listed under Canis familiaris [2], 0.428 mg/kg. The Collapse time in the assay with Cavia porcellus is on record as 7 min. The Ratio in the assay filed under Canis familiaris [3] came out at 2.

As for `CCOc1cc2oc(=O)c3c(c2cc1OCC)CCN(CC(C)N1CCCC1)C3` (configuration not stated), the figures for the ED50 in the assay filed under Canis familiaris [1] and in the assay filed under Canis familiaris [2] were 0.163 mg/kg and 0.099 mg/kg, respectively. The Collapse time in the assay with Cavia porcellus was 9.4 min. Also, in the assay filed under Canis familiaris [3], the Ratio stood at 1.6.

Turning to `CCCN(CC)C(C)CN1CCc2c(c(=O)oc3ccccc23)C1` (configuration not stated), the values for the ED50 in the assay filed under Canis familiaris [1] and in the assay listed under Canis familiaris [2] were 0.97 mg/kg and 1.11 mg/kg, respectively. This molecule also displayed a Collapse time with Cavia porcellus of 6.4 min. Besides, the Ratio in the assay filed under Canis familiaris [3] is reported as 0.88.

For `Cc1ccc2c3c(c(=O)oc2c1)CN(CC(C)N1CCCCC1)CC3` (configuration not stated), the ED50 in the assay filed under Canis familiaris [1] worked out at 0.108 mg/kg; in the assay filed under Canis familiaris [2], 0.04 mg/kg. Besides, the Collapse time with Cavia porcellus is recorded as 9.7 min. For the same molecule, the Ratio in the assay listed under Canis familiaris [3] turned out to be 2.7.

As for `COc1cc2oc(=O)c3c(c2cc1OC)CCN(CCN1CC2CCC(CC2)C1)C3`, the ED50 is 0.53 mg/kg in the assay listed under Canis familiaris [1] and 0.113 mg/kg in the assay filed under Canis familiaris [2]. In addition, the Collapse time in the assay on Cavia porcellus was 5 min. Besides, the Ratio in the assay listed under Canis familiaris [3] came out at 4.7.

In the case of `Cc1cc2oc(=O)c3c(c2cc1C)CCN(CC(C)N1CCCCC1)C3` (configuration not stated), the ED50 in the assay listed under Canis familiaris [1] was found to be 1.16 mg/kg; in the assay listed under Canis familiaris [2], 0.3 mg/kg. Also, the Collapse time in the assay with Cavia porcellus was 7.7 min. Also, in the assay listed under Canis familiaris [3], the Ratio was determined as 3.9.
